Test results reported in ChEMBL document CHEMBL1156710, “Design, synthesis and characterization of some bioactive conjugates of curcumin with glycine, glutamic acid, valine and demethylenated piperic acid and study of their antimicrobial and antiproliferative properties” (2008).
Converted amounts (≈) assume the structure as drawn. The source made the active and inactive calls. No cut-off for these calls is given here.

Tests used:
[1] = system: Candida albicans; experiment: Antifungal activity against Candida albicans at 20 umol/ml after 48 hrs; format: functional
Outline: (§1)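 Clinical fungal isolates were subcultured on Sabouraud dextrose agar. For the inoculum, cultures were grown on Sabouraud dextrose agar for 48 h at 37 °C. Conidia were dislodged into sterile saline, the suspension was brought to 5 ml, and the microconidia were counted. This suspension was swabbed over Sabouraud dextrose agar plates poured 5 mm deep, and excess was decanted. Sterile 6 mm discs were charged with compound.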

[2] = system: Staphylococcus saprophyticus; experiment: Antibacterial activity against Staphylococcus saprophyticus at 20 umol/ml after 24 hrs by Kirby-Bauer's disk diffusion assay; format: functional
Outline: (§2)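 Kirby-Bauer disc diffusion. Compounds were dissolved in acetone and serially diluted. Sterile 6 mm discs were soaked in the solutions and dried. 1 ml of bacterial broth culture was spread on Mueller-Hinton agar plates and the discs were placed aseptically. Plates were incubated upright at 37 °C for 24 h and the inhibition zone was measured with a scale.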

[3] = system: Micrococcus; experiment: Antibacterial activity against Micrococcus after 18 hrs by broth microdilution susceptibility test; format: functional
Outline: (§3)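 Broth microdilution in Mueller-Hinton broth at pH 7.4. Inoculum came from a broth culture grown 4–6 h to log phase. Compound dilutions were […]. Tubes were shaken and incubated at 37 °C for 18 h, then read for turbidity. MIC is the lowest concentration with no turbidity. Each test was run in triplicate and MICs come from at least two repetitions.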

[4] = system: Klebsiella aerogenes; experiment: Antibacterial activity against Klebsiella aerogenes after 18 hrs by broth microdilution susceptibility test; format: functional; outline: as §3
[5] = system: Staphylococcus saprophyticus; experiment: Antibacterial activity against Staphylococcus saprophyticus after 18 hrs by broth microdilution susceptibility test; format: functional; outline: as §3
[6] = system: Micrococcus; experiment: Antibacterial activity against Micrococcus at 20 umol/ml after 24 hrs by Kirby-Bauer's disk diffusion assay; format: functional; outline: as §2
[7] = system: Enterobacter cloacae; experiment: Antibacterial activity against Enterobacter cloacae at 20 umol/ml after 24 hrs by Kirby-Bauer's disk diffusion assay; format: functional; outline: as §2
[8] = system: Escherichia coli; experiment: Antibacterial activity against Escherichia coli after 18 hrs by broth microdilution susceptibility test; format: functional; outline: as §3
[9] = system: Enterobacter cloacae; experiment: Antibacterial activity against Enterobacter cloacae after 18 hrs by broth microdilution susceptibility test; format: functional; outline: as §3
[10] = system: Enterobacter cloacae; experiment: Antibacterial activity against Enterobacter cloacae at 10 umol/ml after 24 hrs by Kirby-Bauer's disk diffusion assay; format: functional; outline: as §2
[11] = system: Klebsiella aerogenes; experiment: Antibacterial activity against Klebsiella aerogenes at 20 umol/ml after 24 hrs by Kirby-Bauer's disk diffusion assay; format: functional; outline: as §2
[12] = system: Enterobacter cloacae; experiment: Antibacterial activity against Enterobacter cloacae at 5 umol/ml after 24 hrs by Kirby-Bauer's disk diffusion assay; format: functional; outline: as §2
[13] = system: Escherichia coli; experiment: Antibacterial activity against Escherichia coli at 20 umol/ml after 24 hrs by Kirby-Bauer's disk diffusion assay; format: functional; outline: as §2
[14] = system: Micrococcus; experiment: Antibacterial activity against Micrococcus at 10 umol/ml after 24 hrs by Kirby-Bauer's disk diffusion assay; format: functional; outline: as §2
[15] = system: Penicillium chrysogenum; experiment: Antifungal activity against Penicillium notatum at 20 umol/ml after 48 hrs; format: functional; outline: as §1
[16] = system: Micrococcus; experiment: Antibacterial activity against Micrococcus at 5 umol/ml after 24 hrs by Kirby-Bauer's disk diffusion assay; format: functional; outline: as §2
[17] = system: Escherichia coli; experiment: Antibacterial activity against Escherichia coli at 10 umol/ml after 24 hrs by Kirby-Bauer's disk diffusion assay; format: functional; outline: as §2
[18] = system: Aspergillus fumigatus; experiment: Antifungal activity against Aspergillus fumigatus at 10 umol/ml after 48 hrs; format: functional; outline: as §1
[19] = system: Candida albicans; experiment: Antifungal activity against Candida albicans at 10 umol/ml after 48 hrs; format: functional; outline: as §1
[20] = system: Penicillium chrysogenum; experiment: Antifungal activity against Penicillium notatum at 10 umol/ml after 48 hrs; format: functional; outline: as §1
[21] = system: Aspergillus fumigatus; experiment: Antifungal activity against Aspergillus fumigatus at 20 umol/ml after 48 hrs; format: functional; outline: as §1
[22] = system: Candida parapsilosis; experiment: Antifungal activity against Candida parapsilosis at 20 umol/ml after 48 hrs; format: functional
Outline: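 Clinical isolates from diagnosed patients, subcultured on Sabouraud dextrose agar slants at 30 °C for 10–12 days. Inoculum from 48 h SDA cultures at 37 °C, dislodged into sterile saline and brought to 5 ml. Suspension swab-spread on SDA plates poured 5 mm deep, excess decanted. Sterile 6 mm discs charged with compound. Fluconazole reference.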

[23] = system: Staphylococcus saprophyticus; experiment: Antibacterial activity against Staphylococcus saprophyticus at 5 umol/ml after 24 hrs by Kirby-Bauer's disk diffusion assay; format: functional; outline: as §2
[24] = system: Staphylococcus saprophyticus; experiment: Antibacterial activity against Staphylococcus saprophyticus at 10 umol/ml after 24 hrs by Kirby-Bauer's disk diffusion assay; format: functional; outline: as §2
[25] = system: HeLa; experiment: Antiproliferative activity against human HeLa cells after 48 hrs by MTT assay; format: functional, cell-based
Outline: (§4)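 KB and HeLa cells were grown in DMEM with 10% heat-inactivated fetal calf serum and penicillin-streptomycin at 37 °C, 5% CO2. Cells were seeded at 5×10³ per well. After 16 h the medium was replaced with medium containing compound diluted from stock. MTT (from a 5 mg/ml 10× stock) was added for 4 h at 37 °C. Crystals were dissolved in DMSO and OD read at 570 nm, 48 h after treatment.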

[26] = system: KB; experiment: Antiproliferative activity against human KB cells after 48 hrs by MTT assay; format: functional, cell-based; outline: as §4

SMILES | inhibition zone (IZ) [1] [mm] | inhibition zone (IZ) [2] [mm] | MIC [3] [mM] | Activity [4] | MIC [5] [mM] | inhibition zone (IZ) [6] [mm] | inhibition zone (IZ) [7] [mm] | Activity [8] | MIC [9] [mM] | inhibition zone (IZ) [11] [mm] | MIC [4] [mM] | inhibition zone (IZ) [13] [mm] | MIC [8] [mM] | inhibition zone (IZ) [14] [mm] | Activity [5] | Activity [9] | further results
O=C(O)/C=C/C=C/c1ccc(O)c(O)c1 [DEMETHYLENATED PIPERIC ACID] | 16 | 10 | 10 (≈ 2060 µg/mL) | inactive | 20 (≈ 4120 µg/mL) | 15 | 18 | inactive | 10 (≈ 2060 µg/mL) | – | – | – | – | – | – | – | –
COc1cc(/C=C/C(=O)CC(=O)/C=C/c2ccc(OC(=O)/C=C/C=C/c3ccc(O)c(O)c3)c(OC)c2)ccc1OC(=O)/C=C/C=C/c1ccc(O)c(O)c1 | 16 | 10 | 10 (≈ 7450 µg/mL) | – | 20 (≈ 14900 µg/mL) | 16 | 18 | – | 5 (≈ 3720 µg/mL) | 11 | 20 (≈ 14900 µg/mL) | 16 | 10 (≈ 7450 µg/mL) | 12 | – | – | inhibition zone (IZ) [10]: 14 mm; inhibition zone (IZ) [12]: 12 mm
O=C(O)/C=C/C=C/c1ccc2c(c1)OCO2 [PIPERIC ACID] | – | – | – | – | – | – | – | inactive | – | 8 | 20 (≈ 4360 µg/mL) | – | – | – | inactive | – | –
COc1cc(/C=C/C(=O)CC(=O)/C=C/c2ccc(OC(=O)[C@@H](N)C(C)C)c(OC)c2)ccc1O [MONOVALINOYL CURCUMIN] | – | – | 2.5 (≈ 1170 µg/mL) | – | – | 26 | 25 | – | 2.5 (≈ 1170 µg/mL) | 18 | 5 (≈ 2340 µg/mL) | 13 | 10 (≈ 4680 µg/mL) | 20 | inactive | – | inhibition zone (IZ) [15]: 12 mm; inhibition zone (IZ) [16]: 19 mm; inhibition zone (IZ) [17]: 11 mm
COc1cc(/C=C/C(=O)CC(=O)/C=C/c2ccc(O)c(OC)c2)ccc1O [CURCUMIN] | 15 | – | – | inactive | – | – | – | – | – | – | – | 10 | 20 (≈ 7370 µg/mL) | – | – | – | –
COc1cc(/C=C/C(=O)CC(=O)/C=C/c2ccc(OC(=O)CN)c(OC)c2)ccc1O [MONOGLYCINOYL CURCUMIN] | 20 | – | – | – | – | – | – | – | – | 18 | 5 (≈ 2130 µg/mL) | 12 | 20 (≈ 8510 µg/mL) | – | inactive | inactive | inhibition zone (IZ) [15]: 20 mm; Activity [3]: inactive; inhibition zone (IZ) [18]: 20 mm; inhibition zone (IZ) [19]: 18 mm; inhibition zone (IZ) [20]: 16 mm; inhibition zone (IZ) [21]: 25 mm; inhibition zone (IZ) [22]: 14 mm
COc1cc(/C=C/C(=O)CC(=O)/C=C/c2ccc(OC(=O)CN)c(OC)c2)ccc1OC(=O)CN | – | 14 | 10 (≈ 4820 µg/mL) | inactive | – | 15 | 12 | – | – | – | – | – | 20 (≈ 9650 µg/mL) | 13 | inactive | inactive | inhibition zone (IZ) [23]: 10 mm; inhibition zone (IZ) [16]: 10 mm; inhibition zone (IZ) [24]: 12 mm
COc1cc(/C=C/C(=O)CC(=O)/C=C/c2ccc(OC(=O)[C@@H](N)C(C)C)c(OC)c2)ccc1OC(=O)[C@@H](N)C(C)C | – | 14 | 10 (≈ 5670 µg/mL) | inactive | 10 (≈ 5670 µg/mL) | 16 | 20 | – | 5 (≈ 2830 µg/mL) | – | – | 20 | 5 (≈ 2830 µg/mL) | 13 | – | – | inhibition zone (IZ) [24]: 12 mm
COc1cc(/C=C/C(=O)CC(=O)/C=C/c2ccc(OC(=O)[C@@H](N)CCC(=O)O)c(OC)c2)ccc1OC(=O)[C@@H](N)CCC(=O)O | – | – | 5 (≈ 3130 µg/mL) | – | – | 18 | – | inactive | – | 9 | 20 (≈ 12500 µg/mL) | – | – | 16 | inactive | inactive | Activity [25]: Active; Activity [26]: Active
OC(Cn1cncn1)(Cn1cncn1)c1ccc(F)cc1F [FLUCONAZOLE] | 29 | – | – | – | – | – | – | – | – | – | – | – | – | – | – | – | inhibition zone (IZ) [22]: 20 mm
